According to ChEMBL document CHEMBL4049390, “Combination of amino acid/dipeptide with ligustrazine-betulinic acid as antitumor agents” (Eur J Med Chem, 2017):

Experiments:
HeLa = assay: Antiproliferative activity against human HeLa cells after 72 hrs by MTT assay; type: functional, cell-based
Procedure, shortened: (§1)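 MTT assay. Log-phase cells were seeded at 3×10^3 cells/well and left overnight, then exposed to serial dilutions of compound (DMSO solutions) for 72 h in RPMI 1640 with 10% heat-inactivated FBS at 37 °C, 5% CO2. MTT (5 mg/mL, 20 µL) was added for 4 h at 37 °C and the formazan dissolved in DMSO. A490 was read. % inhibition = (1 − sample OD/control OD)×100; IC50 is the 50% growth-inhibition concentration. Triplicates, n = 3 independent experiments.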

HT-29 = assay: Antiproliferative activity against human HT-29 cells after 72 hrs by MTT assay; type: functional, cell-based; settings: HT-29, 72 h; procedure, shortened: as §1
A549 = assay: Antiproliferative activity against human A549 cells after 72 hrs by MTT assay; type: functional, cell-based; settings: A549, 72 h; procedure, shortened: as §1
HepG2 = assay: Antiproliferative activity against human HepG2 cells after 72 hrs by MTT assay; type: functional, cell-based; settings: HepG2, 72 h; procedure, shortened: as §1
BGC-823 = assay: Antiproliferative activity against human BGC823 cells after 72 hrs by MTT assay; type: functional, cell-based; settings: BGC-823, 72 h; procedure, shortened: as §1
MDCK = assay: Antiproliferative activity against MDCK cells after 72 hrs by MTT assay; type: cell-based; settings: Canis lupus familiaris; procedure, shortened: as §1

| IC50 (HeLa) | IC50 (HT-29) | IC50 (A549) | IC50 (HepG2) | IC50 (BGC-823) | SMILES | IC50 (MDCK) |
| --- | --- | --- | --- | --- | --- | --- |
| 2.4 µM | 3.19 µM | 1.95 µM | 4 µM | 2.88 µM | C=C(C)[C@@H]1CC[C@]2(C(=O)OCc3nc(C)c(C)nc3C)CC[C@]3(C)[C@H](CC[C@@H]4[C@@]5(C)CC[C@H](OC(=O)CNC(=O)CN)C(C)(C)[C@@H]5CC[C@]43C)[C@@H]12 | 7.45 µM |
| 6.33 µM | 2.73 µM | 3.36 µM | 4.54 µM | 3.47 µM | C=C(C)[C@@H]1CC[C@]2(C(=O)OCc3nc(C)c(C)nc3C)CC[C@]3(C)[C@H](CC[C@@H]4[C@@]5(C)CC[C@H](OC(=O)[C@@H]6CCCN6)C(C)(C)[C@@H]5CC[C@]43C)[C@@H]12 | 10.2 µM |
| 6.62 µM | 7.74 µM | 6.33 µM | > 20 µM | 6.16 µM | C=C(C)[C@@H]1CC[C@]2(C(=O)OCc3nc(C)c(C)nc3C)CC[C@]3(C)[C@H](CC[C@@H]4[C@@]5(C)CC[C@H](OC(=O)[C@H](C)N)C(C)(C)[C@@H]5CC[C@]43C)[C@@H]12 | > 40 µM |
| 3.02 µM | 5.98 µM | 3.91 µM | 3.75 µM | 1.83 µM | C=C(C)[C@@H]1CC[C@]2(C(=O)OCc3nc(C)c(C)nc3C)CC[C@]3(C)[C@H](CC[C@@H]4[C@@]5(C)CC[C@H](OC(=O)CN(C)C(=O)[C@@H]6CCCN6)C(C)(C)[C@@H]5CC[C@]43C)[C@@H]12 | 11.3 µM |
| 6.59 µM | 3.78 µM | 4.11 µM | 5.86 µM | 4.7 µM | C=C(C)[C@@H]1CC[C@]2(C(=O)OCc3nc(C)c(C)nc3C)CC[C@]3(C)[C@H](CC[C@@H]4[C@@]5(C)CC[C@H](OC(=O)[C@@H]6CCC(=O)N6)C(C)(C)[C@@H]5CC[C@]43C)[C@@H]12 | 9.24 µM |
| 3.19 µM | 3.67 µM | 3.25 µM | 2.27 µM | 4.99 µM | C=C(C)[C@@H]1CC[C@]2(C(=O)OCc3nc(C)c(C)nc3C)CC[C@]3(C)[C@H](CC[C@@H]4[C@@]5(C)CC[C@H](OC(=O)CNC(=O)[C@H](C)N)C(C)(C)[C@@H]5CC[C@]43C)[C@@H]12 | 16.2 µM |
| 3.96 µM | 1.1 µM | 3.05 µM | 4.5 µM | 3.97 µM | C=C(C)[C@@H]1CC[C@]2(C(=O)OCc3nc(C)c(C)nc3C)CC[C@]3(C)[C@H](CC[C@@H]4[C@@]5(C)CC[C@H](OC(=O)CNC)C(C)(C)[C@@H]5CC[C@]43C)[C@@H]12 | 9.08 µM |
| 4.55 µM | 3.86 µM | 5.18 µM | 4.27 µM | 4.38 µM | C=C(C)[C@@H]1CC[C@]2(C(=O)OCc3nc(C)c(C)nc3C)CC[C@]3(C)[C@H](CC[C@@H]4[C@@]5(C)CC[C@H](OC(=O)CN(C)C(=O)[C@H](C)N)C(C)(C)[C@@H]5CC[C@]43C)[C@@H]12 | 14.6 µM |
| 4.24 µM | 3.97 µM | 3.62 µM | 6.77 µM | 3.87 µM | C=C(C)[C@@H]1CC[C@]2(C(=O)OCc3nc(C)c(C)nc3C)CC[C@]3(C)[C@H](CC[C@@H]4[C@@]5(C)CC[C@H](OC(=O)CN)C(C)(C)[C@@H]5CC[C@]43C)[C@@H]12 | 5.82 µM |
| 7.38 µM | 3.37 µM | 3.02 µM | 5.27 µM | 2.07 µM | C=C(C)[C@@H]1CC[C@]2(C(=O)OCc3nc(C)c(C)nc3C)CC[C@]3(C)[C@H](CC[C@@H]4[C@@]5(C)CC[C@H](OC(=O)CNC(=O)CNC)C(C)(C)[C@@H]5CC[C@]43C)[C@@H]12 | 20.6 µM |
| 5.08 µM | 8.32 µM | 4.83 µM | 3.94 µM | 4.1 µM | C=C(C)[C@@H]1CC[C@]2(C(=O)OCc3nc(C)c(C)nc3C)CC[C@]3(C)[C@H](CC[C@@H]4[C@@]5(C)CC[C@H](OC(=O)CN(C)C(=O)CNC)C(C)(C)[C@@H]5CC[C@]43C)[C@@H]12 | 10.9 µM |
| 2.74 µM | 4.35 µM | 4.39 µM | 4.03 µM | 6.21 µM | C=C(C)[C@@H]1CC[C@]2(C(=O)OCc3nc(C)c(C)nc3C)CC[C@]3(C)[C@H](CC[C@@H]4[C@@]5(C)CC[C@H](OC(=O)[C@@H](N)CO)C(C)(C)[C@@H]5CC[C@]43C)[C@@H]12 | 8.56 µM |
| 2.2 µM | 4.11 µM | 2.98 µM | 3.48 µM | 0.84 µM | C=C(C)[C@@H]1CC[C@]2(C(=O)OCc3nc(C)c(C)nc3C)CC[C@]3(C)[C@H](CC[C@@H]4[C@@]5(C)CC[C@H](OC(=O)CNC(=O)[C@@H]6CCCN6)C(C)(C)[C@@H]5CC[C@]43C)[C@@H]12 | 6.63 µM |
| 2.62 µM | 3.31 µM | 2.96 µM | 4.94 µM | 3.43 µM | C=C(C)[C@@H]1CC[C@]2(C(=O)OCc3nc(C)c(C)nc3C)CC[C@]3(C)[C@H](CC[C@@H]4[C@@]5(C)CC[C@H](OC(=O)CN(C)C(=O)CN)C(C)(C)[C@@H]5CC[C@]43C)[C@@H]12 | 8.08 µM |

Second part, the molecule before the results:

| SMILES | IC50 (HeLa) | IC50 (HT-29) | IC50 (A549) | IC50 (HepG2) | IC50 (BGC-823) | IC50 (MDCK) |
| --- | --- | --- | --- | --- | --- | --- |
| C=C(C)[C@@H]1CC[C@]2(C(=O)OCc3nc(C)c(C)nc3C)CC[C@]3(C)[C@H](CC[C@@H]4[C@@]5(C)CC[C@H](OC(=O)[C@@H](N)C(C)C)C(C)(C)[C@@H]5CC[C@]43C)[C@@H]12 | 8.63 µM | > 20 µM | 6.9 µM | 5.91 µM | 7.14 µM | > 40 µM |
| C=C(C)[C@@H]1CC[C@]2(C(=O)OCc3nc(C)c(C)nc3C)CC[C@]3(C)[C@H](CC[C@@H]4[C@@]5(C)CC[C@H](OC(=O)[C@@H](N)[C@@H](C)CC)C(C)(C)[C@@H]5CC[C@]43C)[C@@H]12 | > 20 µM | 15.9 µM | 14.5 µM | 12.7 µM | > 20 µM | > 40 µM |
| C=C(C)[C@@H]1CC[C@]2(C(=O)OCc3nc(C)c(C)nc3C)CC[C@]3(C)[C@H](CC[C@@H]4[C@@]5(C)CC[C@H](OC(=O)[C@@H](N)CC(C)C)C(C)(C)[C@@H]5CC[C@]43C)[C@@H]12 | > 20 µM | > 20 µM | > 20 µM | > 40 µM | > 20 µM | > 40 µM |
| C=C(C)[C@@H]1CC[C@]2(C(=O)OCc3nc(C)c(C)nc3C)CC[C@]3(C)[C@H](CC[C@@H]4[C@@]5(C)CC[C@H](OC(=O)[C@H](C)NC(=O)[C@H](C)N)C(C)(C)[C@@H]5CC[C@]43C)[C@@H]12 | 4.49 µM | 4.18 µM | 2.54 µM | 1.93 µM | 2.51 µM | 10.2 µM |
| C=C(C)[C@@H]1CC[C@]2(C(=O)OCc3nc(C)c(C)nc3C)CC[C@]3(C)[C@H](CC[C@@H]4[C@@]5(C)CC[C@H](OC(=O)[C@@H](N)Cc6c[nH]c7ccccc67)C(C)(C)[C@@H]5CC[C@]43C)[C@@H]12 | > 20 µM | 7.41 µM | > 20 µM | > 40 µM | > 20 µM | > 40 µM |
| C=C(C)[C@@H]1CC[C@]2(C(=O)OCc3nc(C)c(C)nc3C)CC[C@]3(C)[C@H](CC[C@@H]4[C@@]5(C)CC[C@H](OC(=O)[C@@H](N)[C@@H](C)O)C(C)(C)[C@@H]5CC[C@]43C)[C@@H]12 | 8.39 µM | 6.66 µM | 4.18 µM | 3.64 µM | 7.05 µM | > 40 µM |
| C=C(C)[C@@H]1CC[C@]2(C(=O)OCc3nc(C)c(C)nc3C)CC[C@]3(C)[C@H](CC[C@@H]4[C@@]5(C)CC[C@H](OC(=O)[C@@H](N)Cc6ccccc6)C(C)(C)[C@@H]5CC[C@]43C)[C@@H]12 | > 40 µM | > 20 µM | > 40 µM | > 40 µM | > 20 µM | > 40 µM |
| C=C(C)[C@@H]1CC[C@]2(C(=O)OCc3nc(C)c(C)nc3C)CC[C@]3(C)[C@H](CC[C@@H]4[C@@]5(C)CC[C@H](OC(=O)[C@H](N)CC(=O)O)C(C)(C)[C@@H]5CC[C@]43C)[C@@H]12 | > 20 µM | > 20 µM | > 20 µM | > 20 µM | > 20 µM | > 40 µM |
| C=C(C)[C@@H]1CC[C@]2(C(=O)OCc3nc(C)c(C)nc3C)CC[C@]3(C)[C@H](CC[C@@H]4[C@@]5(C)CC[C@H](O)C(C)(C)[C@@H]5CC[C@]43C)[C@@H]12 | 8 µM | 7.41 µM | 3.56 µM | 5.7 µM | 6.87 µM | 18.2 µM |
